Activity calls are given as the source filed them.
Legend:
WI-38 = assay: Antiapoptotic activity against TNF-alpha induced apoptosis in human WI38 cells assessed as cell survival at 0.1 uM to 10 uM after 24 hrs by methylene blue assay in presence of 0.5 ug/ml cycloheximidine; type: functional, cell-based
BJ [1] = assay: Induction of p21 mRNA expression in human BJ cells; type: functional, cell-based
Summary of the method: (§1)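 Wild-type and p53-deficient cell pairs stimulated with 5-FU ([…] as printed) or gamma irradiation (10 or 15 Gy); p21 mRNA quantified by real-time PCR; means ± s.d., n = 3.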

[2] = target: Cellular tumor antigen p53 (Homo sapiens) (UniProt P04637); assay: Inhibition of p53-dependent transcription of noxa in doxorubicin-induced human U2OS cells; type: cell-based
Sequence of Cellular tumor antigen p53 (Homo sapiens) (P04637 whole entry, looked up): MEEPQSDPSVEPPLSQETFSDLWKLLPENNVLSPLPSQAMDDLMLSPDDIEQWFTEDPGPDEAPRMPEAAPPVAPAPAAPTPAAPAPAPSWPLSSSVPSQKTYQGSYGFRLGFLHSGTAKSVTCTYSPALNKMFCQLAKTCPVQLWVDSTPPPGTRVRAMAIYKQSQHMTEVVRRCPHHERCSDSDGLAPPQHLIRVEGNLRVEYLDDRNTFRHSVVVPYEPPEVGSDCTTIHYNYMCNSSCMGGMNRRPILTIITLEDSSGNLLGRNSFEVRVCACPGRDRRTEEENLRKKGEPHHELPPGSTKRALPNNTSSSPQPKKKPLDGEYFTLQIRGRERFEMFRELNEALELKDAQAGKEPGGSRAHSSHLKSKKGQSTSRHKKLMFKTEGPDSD
Summary of the method: (§2)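 Northern analysis of U2OS cells, p53 wild-type and shRNA p53-knockdown. Induction by UV 8.5 J m–2 or Dox […]. RNA isolated 18 h after treatment; 10 µg hybridised with 32P-labelled full-length cDNA probes for Bax, Noxa or Puma. 18S rRNA used as loading control.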

Mus musculus [3] = assay: Protection against 8 Gy gamma radiation-induced death in mouse assessed as increase in survival at 40 mg/kg, ip; type: functional; settings: route intraperitoneal
Summary of the method: (§3)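 Male C57Bl/6J mice, 8–10 weeks old, given a single 40 mg kg–1 intraperitoneal dose 30 min before total-body gamma irradiation (137Cs, 4 Gy min–1) at 8 or 9 Gy. Survival followed. Ten mice per subgroup; three independent repeats.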

[4] = target: Cellular tumor antigen p53 (Homo sapiens) (UniProt P04637); assay: Binding affinity to p53 assessed as reduction in mitochondrial-bound p53 level at 10 uM
Summary of the method: (§4)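 Cell-free reconstitution: freshly isolated HeLa or Saos-2 mitochondria (40 mg as printed) incubated 1 h at 37 °C with purified baculoviral human wild-type p53 (60 ng) plus compound in MS buffer with CaCl2; mitochondria pelleted, washed three times, p53 cosedimentation by western blot, mt-Hsp75 loading control.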

[5] = target: Cellular tumor antigen p53 (Homo sapiens) (UniProt P04637); assay: Inhibition of p53-dependent transcription of puma in human MCF7 cells; type: cell-based
Summary of the method: (§5)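 Northern analysis of MCF7 cells, p53 wild-type and shRNA p53-knockdown. Induction by UV 8.5 J m–2 or Dox […]. RNA isolated 18 h after treatment; 10 µg hybridised with 32P-labelled full-length cDNA probes for Bax, Noxa or Puma. 18S rRNA used as loading control.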

NCI-H1299 = assay: Antiapoptotic activity against staurosporine-induced cell death in human H1299 cells assessed as cell survival at 10 uM after 24 hrs by methylene blue assay; type: functional, cell-based
Thymocyte = assay: Induction of Puma gene expression in gamma-induced mouse thymocytes; type: functional, cell-based
MCF7 [6] = assay: Induction of Bax gene expression in human MCF7 cells; type: functional, cell-based
Summary of the method: (§6)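 Northern blot: 10 mg RNA (so in the source) isolated 18 h after UV (8.5 J m–2) or doxorubicin (125 mg ml–1 as printed) from MCF7 or U2OS cells and p53-knockdown (lentiviral shRNA) counterparts; hybridized with 32P-labeled full-length cDNA probes for Bax, Noxa, Puma; 18S rRNA loading control.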

MCF7 [7] = assay: Induction of Noxa gene expression in UV-induced human MCF7 cells; type: functional, cell-based; summary of the method: as §6
[8] = target: Cellular tumor antigen p53 (Homo sapiens) (UniProt P04637); assay: Inhibition of p53-dependent transcription of bax in human MCF7 cells; type: cell-based; summary of the method: as §5
HeLa = assay: Antiapoptotic activity against staurosporine-induced cell death in human HeLa cells assessed as cell survival at 10 uM after 24 hrs by methylene blue assay; type: functional, cell-based
[9] = target: Cellular tumor antigen p53 (Homo sapiens) (UniProt P04637); assay: Inhibition of p53 in human ConA cells assessed as effect on cell cycle distribution at 10 uM after 24 hrs; type: cell-based
Summary of the method: (§7)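 ConA cells given 10 µM test agent, with or without 10 Gy gamma irradiation. Cell-cycle distribution measured 24 h later.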

[10] = target: Cellular tumor antigen p53 (Homo sapiens) (UniProt P04637); assay: Inhibition of p53-dependent transcription of bax in UV-stimulated human […] cells; type: cell-based; summary of the method: as §5
HT-1080 = assay: Antiapoptotic activity against Bax gene-induced apoptosis in human HT1080 cells transfected with pTZV3-CMV-Bax at 10 uM after 24 hrs; type: functional, cell-based
[11] = target: Cellular tumor antigen p53 (Homo sapiens) (UniProt P04637); assay: Inhibition of p53 in gamma-stimulated human ConA cells assessed as effect on cell cycle distribution at 10 uM after 24 hrs; type: cell-based; summary of the method: as §7
[12] = target: Cellular tumor antigen p53 (Mus musculus) (UniProt P02340); assay: Inhibition of p53-dependent transcription of puma in gamma-stimulated mouse thymocyte
Target sequence in this assay (P02340 whole entry): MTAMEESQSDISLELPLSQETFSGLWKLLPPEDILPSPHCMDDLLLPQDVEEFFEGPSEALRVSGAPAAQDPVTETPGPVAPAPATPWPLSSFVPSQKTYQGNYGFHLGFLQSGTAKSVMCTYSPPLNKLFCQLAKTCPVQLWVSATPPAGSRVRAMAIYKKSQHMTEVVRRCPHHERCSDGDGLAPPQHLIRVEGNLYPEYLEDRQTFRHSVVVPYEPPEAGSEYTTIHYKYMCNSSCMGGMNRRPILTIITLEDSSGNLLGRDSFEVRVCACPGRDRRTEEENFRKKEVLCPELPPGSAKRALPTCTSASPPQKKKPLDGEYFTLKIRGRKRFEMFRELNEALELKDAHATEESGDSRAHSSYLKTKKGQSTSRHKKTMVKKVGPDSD

[13] = target: Cellular tumor antigen p53 (Homo sapiens) (UniProt P04637); assay: Inhibition of p53-dependent transcription of noxa in human U2OS cells; type: cell-based; summary of the method: as §2
BJ [14] = assay: Induction of p21 mRNA expression in 5-fluorouracil-stimulated human BJ cells; type: functional, cell-based; summary of the method: as §1
[15] = target: Cellular tumor antigen p53 (Homo sapiens) (UniProt P04637); assay: Binding affinity to p53 assessed as reduction in mitochondrial-bound p53 level at 50 uM; summary of the method: as §4
[16] = target: Cellular tumor antigen p53 (Homo sapiens) (UniProt P04637); assay: Inhibition of p53-mediated transactivation of promoter hDM2 in human H1299 cells at 10 uM after 48 hrs by lacZ reporter assay; type: cell-based
U2OS [17] = assay: Induction of Bax gene expression in doxorubicin-induced human U2OS cells; type: functional, cell-based; summary of the method: as §6
Homo sapiens = organism: Homo sapiens; assay: Induction of p21 mRNA expression in gamma-stimulated human SK-MEL-29 cells; type: functional; summary of the method: as §1
U2OS [18] = assay: Induction of Puma gene expression in doxorubicin-induced human U2OS cells; type: functional, cell-based; summary of the method: as §6
MCF7 [19] = assay: Induction of Puma gene expression in human MCF7 cells; type: functional, cell-based; summary of the method: as §6
[20] = target: Cellular tumor antigen p53 (Homo sapiens) (UniProt P04637); assay: Binding affinity to p53 transfected in human […] cells assessed as reduction in p53 bound-Bcl-xL at 15 uM after 48 hrs; type: cell-based; settings: HEK293
Summary of the method: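 293T cells cotransfected with Flag-tagged wild-type Bcl-xL or Bcl-2 plus wild-type p53 plasmid; compound 15 mM (so in the source) applied 24 h after transfection; lysates (1 mg protein) immunoprecipitated with anti-Flag M2 gel, bound p53 detected with HRP-conjugated DO-1.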

[21] = target: Cellular tumor antigen p53 (Mus musculus) (UniProt P02340); assay: Inhibition of p53-mediated transactivation of p21 in gamma-stimulated mouse ConA cells at 10 uM after 6 hrs
Target sequence in this assay (P02340 whole entry, looked up): as the sequence (P02340 whole entry) above

Mus musculus [22] = assay: Protection against 9 Gy gamma radiation-induced death in mouse assessed as increase in survival at 40 mg/kg, ip; type: functional; settings: route intraperitoneal; summary of the method: as §3
[23] = target: Cellular tumor antigen p53 (Homo sapiens) (UniProt P04637); assay: Inhibition of p53-dependent transcription of noxa in UV-induced human MCF7 cells; type: cell-based; summary of the method: as §5
[24] = target: Cellular tumor antigen p53 (Homo sapiens) (UniProt P04637); assay: Inhibition of p53-mediated transactivation of p21 in gamma-stimulated human SK-MEL-29 cells at 10 uM after 6 hrs
[25] = target: Cellular tumor antigen p53 (Mus musculus) (UniProt P02340); assay: Binding affinity to p53 in gamma irradiated mouse thymocyte assessed as cytosolic p53 concentration at 10 uM after 2 hrs
Target sequence in this assay (P02340 whole entry): as above

HEK-293T = assay: Antiapoptotic activity against Bax gene-induced apoptosis in human 293T cells transfected with pTZV3-CMV-Bax at 10 uM after 24 hrs; type: functional, cell-based
Summary of the method: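 Bax delivered by transient transfection of 293T and HT1080 cells with CMV-Bax construct (Lipofectamine Plus); compound at 10 mM as printed; apoptosis scored 24 h after transfection by annexin/PI staining on FACScan.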

[26] = target: Cellular tumor antigen p53 (Homo sapiens) (UniProt P04637); assay: Binding affinity to p53 assessed as reduction in mitochondrial-bound p53 level at 25 uM; summary of the method: as §4
[27] = target: Cellular tumor antigen p53 (Homo sapiens) (UniProt P04637); assay: Inhibition of p53-dependent transcription of bax in human U2OS cells; type: cell-based; summary of the method: as §2

NS(=O)(=O)C#Cc1ccccc1
active: Activity [4] | Activity [15] | Activity [20] | Activity [26]
inactive: Activity (WI-38) | Activity (BJ [1]) | inhibition [2] | inhibition [5] | Activity (NCI-H1299) | Activity (Thymocyte) | Activity (MCF7 [6]) | Activity (MCF7 [7]) | inhibition [8] | Activity (HeLa) | inhibition [9] | inhibition [10] | Activity (HT-1080) | inhibition [11] | inhibition [12] | inhibition [13] | Activity (BJ [14]) | inhibition [16] | Activity (U2OS [17]) | Activity (Homo sapiens) | Activity (U2OS [18]) | Activity (MCF7 [19]) | inhibition [21] | inhibition [23] | inhibition [24] | Activity [25] | Activity (HEK-293T) | inhibition [27]
70%: Activity (Mus musculus [3])
50%: Activity (Mus musculus [22])

Reference: ChEMBL document CHEMBL1240314, “Small-molecule inhibitor of p53 binding to mitochondria protects mice from gamma radiation” (2006)
